Laboratory results published in ChEMBL document CHEMBL1156690, “Synthesis, anti-HIV-1 integrase, and cytotoxic activities of 4-chloro-N-(4-oxopyrimidin-2-yl)-2-mercaptobenzenesulfonamide derivatives” (Eur J Med Chem, 2008).
Each block holds one compound with its values, some of them ahead of it.

What was measured:
[1] = test system: Malme-3M; assay: Growth inhibition of human MALME-3M cells; type: functional
Summary of the method: (§1)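 Run by the US National Cancer Institute in vitro screen against a panel of 53–57 human tumor cell lines. GI₅₀ is defined as the molar concentration inhibiting 50% net cell growth. TGI is the concentration giving total growth inhibition.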

[2] = test system: A498; assay: Growth inhibition of human A498 cells; type: functional; summary of the method: as §1
[3] = test system: SNB-75; assay: Growth inhibition of human SNB75 cells; type: functional; summary of the method: as §1
[4] = test system: UACC-62; assay: Growth inhibition of human UACC62 cells; type: functional; summary of the method: as §1
[5] = test system: MOLT-4; assay: Growth inhibition of human MOLT4 cells; type: functional; summary of the method: as §1
[6] = test system: HOP-62; assay: Growth inhibition of human HOP62 cells; type: functional; summary of the method: as §1
[7] = test system: M14; assay: Growth inhibition of human M14 cells; type: functional; summary of the method: as §1
[8] = test system: SF-268; assay: (§2) Growth inhibition of human SF268 cells; type: functional; summary of the method: as §1
[9] = test system: NCI-H522; assay: Growth inhibition of human NCI-H522 cells; type: functional; summary of the method: as §1
[10] = test system: HCT-116; assay: Growth inhibition of human HCT116 cells; type: functional; summary of the method: as §1
[11] = test system: NCI-H322M; assay: Growth inhibition of human NCI-H322M cells; type: functional; summary of the method: as §1
[12] = test system: SNB-19; assay: Growth inhibition of human SNB19 cells; type: functional; summary of the method: as §1
[13] = test system: KM12; assay: Growth inhibition of human KM12 cells; type: functional; summary of the method: as §1
[14] = test system: SF-268; assay: as §2; type: functional; summary of the method: as §1; remark: listed apart in the source
[15] = test system: LOX IMVI; assay: Growth inhibition of human LOX IMVI cells; type: functional; details: Homo sapiens, LOX IMVI; summary of the method: as §1
[16] = test system: SK-MEL-5; assay: Growth inhibition of human SK-MEL-5 cells; type: functional; summary of the method: as §1
[17] = test system: T47D; assay: Growth inhibition of human T47D cells; type: functional; summary of the method: as §1
[18] = test system: BT-549; assay: Growth inhibition of human BT549 cells; type: functional; summary of the method: as §1
[19] = target: T1, Human immunodeficiency virus type 1 integrase (Human immunodeficiency virus 1, UniProt Q7ZJM1); assay: Inhibition of HIV1 integrase 3' processing activity
T1 sequence (Q7ZJM1 whole entry): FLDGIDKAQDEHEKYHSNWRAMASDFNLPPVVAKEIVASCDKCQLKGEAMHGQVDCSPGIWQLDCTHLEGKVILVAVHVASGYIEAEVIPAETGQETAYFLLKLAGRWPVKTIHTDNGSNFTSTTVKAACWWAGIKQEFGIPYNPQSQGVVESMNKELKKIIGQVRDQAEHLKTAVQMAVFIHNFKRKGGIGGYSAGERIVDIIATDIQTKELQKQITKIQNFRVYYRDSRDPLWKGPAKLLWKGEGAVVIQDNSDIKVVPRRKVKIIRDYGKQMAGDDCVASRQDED
Summary of the method: (§3)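 HIV-1 integrase (200 nM final) preincubated 30 min at 30 °C with inhibitor in buffer (pH 7.2 MOPS, NaCl, HEPES, EDTA, DTT, 10% glycerol, 7.5 mM MnCl₂, 0.1 mg/ml BSA, 2-mercaptoethanol, 10% DMSO). 20 nM 5'-³²P-labeled linear oligonucleotide substrate then added for 1 h. Quenched with formamide loading dye; products resolved on denaturing 20% polyacrylamide/urea gel. IC₅₀ reported for each step.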

[20] = test system: EKVX; assay: Growth inhibition of human EKVX cells; type: functional; summary of the method: as §1
[21] = test system: SR; assay: Growth inhibition of human SR cells; type: functional; summary of the method: as §1
[22] = target: T1, Human immunodeficiency virus type 1 integrase; assay: Inhibition of HIV1 integrase strand transfer activity; summary of the method: as §3
[23] = test system: CCRF-CEM; assay: Growth inhibition of human CCRF-CEM cells; type: functional; summary of the method: as §1
[24] = test system: HCC 2998; assay: Growth inhibition of human HCC2998 cells; type: functional; summary of the method: as §1
[25] = test system: SN12C; assay: Growth inhibition of human SN12C cells; type: functional; summary of the method: as §1

GI50 [5]: > 100 µM | GI50 [9]: > 100 µM | GI50 [10]: > 100 µM | GI50 [11]: > 100 µM | GI50 [16]: > 100 µM | GI50 [17]: > 100 µM | GI50 [18]: > 100 µM | IC50 [19]: 9 µM | IC50 [22]: 6 µM | GI50 [23]: > 100 µM | GI50 [24]: > 100 µM
Compound: Cc1cc(S(=O)(=O)Nc2nc3cc(-c4ccccc4)sc3c(=O)n2Cc2ccccc2)c(S)cc1Cl
GI50 [1]: > 100 µM | GI50 [2]: > 100 µM | GI50 [3]: > 100 µM | GI50 [4]: > 100 µM | GI50 [6]: > 100 µM | GI50 [7]: > 100 µM | GI50 [8]: > 100 µM | GI50 [12]: > 100 µM | GI50 [13]: > 100 µM | GI50 [14]: > 100 µM | GI50 [15]: > 100 µM | GI50 [20]: > 100 µM | GI50 [21]: > 100 µM | GI50 [25]: > 100 µM

IC50 [19]: > 100 µM | IC50 [22]: 52 µM
Compound: O=C(Nc1ccc(Cl)cc1)c1cc(S(=O)(=O)Nc2nc3ccccc3c(=O)[nH]2)c(SCc2ccccc2)cc1Cl

GI50 [9]: 19 µM | IC50 [19]: > 100 µM | IC50 [22]: > 100 µM
Compound: Cc1cc(S(=O)(=O)Nc2nc3ccccc3c(=O)n2N)c(S)cc1Cl
GI50 [3]: 13.3 µM | TGI [3]: 32.7 µM | GI50 [4]: 19.7 µM | TGI [4]: 49.2 µM | GI50 [8]: 7.2 µM | TGI [8]: 40.1 µM | TGI [9]: 50.8 µM | GI50 [12]: 15.7 µM | TGI [12]: 47.2 µM | GI50 [20]: 14.8 µM | TGI [20]: 29.2 µM

GI50 [5]: > 100 µM | GI50 [9]: > 100 µM | GI50 [10]: > 100 µM | GI50 [16]: > 100 µM | GI50 [17]: > 100 µM | GI50 [18]: > 100 µM | IC50 [19]: 6 µM | IC50 [22]: 4 µM | GI50 [23]: > 100 µM | GI50 [24]: > 100 µM
Compound: Cc1cc(S(=O)(=O)Nc2nc3cc(-c4ccc(Cl)cc4)sc3c(=O)n2Cc2ccccc2)c(S)cc1Cl
GI50 [1]: > 100 µM | GI50 [2]: > 100 µM | GI50 [3]: > 100 µM | GI50 [4]: > 100 µM | GI50 [6]: > 100 µM | GI50 [7]: > 100 µM | GI50 [8]: > 100 µM | GI50 [12]: > 100 µM | GI50 [13]: > 100 µM | GI50 [14]: > 100 µM | GI50 [15]: > 100 µM | GI50 [20]: > 100 µM | GI50 [21]: > 100 µM | GI50 [25]: > 100 µM

IC50 [19]: > 100 µM | IC50 [22]: > 100 µM
Compound: Cc1cc(S(=O)(=O)Nc2nc3n[nH]cc3c(=O)n2N)c(S)cc1Cl

IC50 [19]: > 100 µM | IC50 [22]: 93 µM
Compound: COc1ccc(NC(=O)c2cc(S(=O)(=O)Nc3nc4ccccc4c(=O)[nH]3)c(SCc3ccccc3)cc2Cl)cc1

GI50 [10]: 19.2 µM | GI50 [11]: 19.5 µM | GI50 [16]: 12.5 µM | IC50 [19]: 53 µM | IC50 [22]: 29 µM
Compound: Cc1cc(S(=O)(=O)Nc2nc3ccsc3c(=O)n2Cc2ccccc2)c(S)cc1Cl
GI50 [1]: 19.9 µM | TGI [1]: 56.1 µM | GI50 [2]: 14.2 µM | TGI [2]: 49.3 µM | GI50 [4]: 19.5 µM | TGI [4]: 44.4 µM | GI50 [6]: 19.7 µM | TGI [6]: 46.6 µM | GI50 [7]: 19.8 µM | TGI [7]: 49.6 µM | TGI [10]: 37.7 µM | TGI [11]: 48.8 µM | GI50 [13]: 19.9 µM | TGI [13]: 48.2 µM | TGI [16]: 34.2 µM

IC50 [19]: > 100 µM | IC50 [22]: 90 µM
Compound: Cc1cc(S(=O)(=O)Nc2nc(=O)c3ccccc3n2C)c(SCc2ccccc2)cc1Cl

IC50 [19]: > 100 µM | IC50 [22]: 81 µM
Compound: Cc1cc(S(=O)(=O)Nc2nc3scc(C)c3c(=O)n2N)c(S)cc1Cl

IC50 [19]: > 100 µM | IC50 [22]: > 100 µM
Compound: COc1cc2nc(NS(=O)(=O)c3cc(C)c(Cl)cc3S)n(N)c(=O)c2cc1OC

IC50 [19]: 4.79 µM | IC50 [22]: 4.9 µM
Compound: Cc1cc(S(=O)(=O)Nc2nc(N)n[nH]2)c(S)cc1Cl

IC50 [19]: 55 µM | IC50 [22]: 39 µM
Compound: Cc1cc(S(=O)(=O)Nc2nc3sc(C)c(C)c3c(=O)n2N)c(S)cc1Cl

IC50 [19]: > 100 µM | IC50 [22]: 83 µM
Compound: Cc1cc(S(=O)(=O)Nc2nc3ccccc3c(=O)[nH]2)c(SCc2ccccc2)cc1Cl
